# Measurements published in ChEMBL document CHEMBL4689842, “EUbOPEN Chemogenomics Library wave 1” (2021).
# System: Fibroblast
# Test: Multiplex assay against human fibroblast
# Format: toxicity, cell-based
# Method in brief: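 Hoechst33342, BioTracker Green Microtubule Cytoskeleton Dye, MitoTracker Red and Annexin V Alexa Fluor 680 were added to live cells at seeding, and imaging on a CQ1 microscope at 37°C and 5% CO2 followed compound addition. Gating by CellPathfinder machine learning separated cells into Hoechst high-intensity objects or normal cells, then normal cells into healthy, pyknosed or fragmented nuclei, then pyknosed cells into mitotic or apoptotic. Per cents of healthy-nucleus cells are reported for the tubulin, mitochondrial-mass and membrane-permeability phenotypes.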
# [1] = 12 h, 1 µM, compound concentration 1 uM, replicate 1
# [2] = 12 h, 1 µM, compound concentration 1 uM, replicate 2
# [3] = 12 h, 10 µM, compound concentration 10 uM, replicate 1
# [4] = 12 h, 10 µM, compound concentration 10 uM, replicate 2
# [5] = 24 h, 1 µM, compound concentration 1 uM, replicate 1
# [6] = 24 h, 1 µM, compound concentration 1 uM, replicate 2
# [7] = 24 h, 10 µM, compound concentration 10 uM, replicate 1
# [8] = 24 h, 10 µM, compound concentration 10 uM, replicate 2
# [9] = 48 h, 1 µM, compound concentration 1 uM, replicate 1
# [10] = 48 h, 1 µM, compound concentration 1 uM, replicate 2
# [11] = 48 h, 10 µM, compound concentration 10 uM, replicate 1
# [12] = 48 h, 10 µM, compound concentration 10 uM, replicate 2
compound,measurement,setting,value
CC(C)Oc1ccccc1C(=O)Nc1ccccc1C(=O)Nc1cccc(S(=O)(=O)C(F)(F)F)c1,Population Apoptotic (%),[1],75%
same,Population Fragmented Nuclei (%),[1],23%
same,Population Healthy Nuclei (%),[1],49%
same,Population Hoechst High Intensity Objects (%),[1],14%
same,Population Membrane Permeable-Phenotype (%),[1],16%
same,Population Mitochondria Different-Phenotype (%),[1],22%
same,Population Mitotic Cells (%),[1],25%
same,Population Normal (%),[1],85%
same,Population Pyknosed Nuclei (%),[1],26%
same,Population Tubulin-Different-Phenotype (%),[1],62%
same,Total Cell Count,[1],158
same,Population Apoptotic (%),[2],33%
same,Population Fragmented Nuclei (%),[2],20%
same,Population Healthy Nuclei (%),[2],74%
same,Population Hoechst High Intensity Objects (%),[2],5%
same,Population Membrane Permeable-Phenotype (%),[2],10%
same,Population Mitochondria Different-Phenotype (%),[2],45%
same,Population Mitotic Cells (%),[2],66%
same,Population Normal (%),[2],94%
same,Population Pyknosed Nuclei (%),[2],6%
same,Population Tubulin-Different-Phenotype (%),[2],37%
same,Total Cell Count,[2],62
same,Population Apoptotic (%),[3],61%
same,Population Fragmented Nuclei (%),[3],39%
same,Population Healthy Nuclei (%),[3],34%
same,Population Hoechst High Intensity Objects (%),[3],11%
same,Population Membrane Permeable-Phenotype (%),[3],35%
same,Population Mitochondria Different-Phenotype (%),[3],47%
same,Population Mitotic Cells (%),[3],38%
same,Population Normal (%),[3],88%
same,Population Pyknosed Nuclei (%),[3],25%
same,Population Tubulin-Different-Phenotype (%),[3],23%
same,Total Cell Count,[3],137
same,Population Apoptotic (%),[4],90%
same,Population Fragmented Nuclei (%),[4],17%
same,Population Healthy Nuclei (%),[4],71%
same,Population Hoechst High Intensity Objects (%),[4],4%
same,Population Membrane Permeable-Phenotype (%),[4],97%
same,Population Mitochondria Different-Phenotype (%),[4],92%
same,Population Mitotic Cells (%),[4],10%
same,Population Normal (%),[4],96%
same,Population Pyknosed Nuclei (%),[4],10%
same,Population Tubulin-Different-Phenotype (%),[4],100%
same,Total Cell Count,[4],53
same,Population Apoptotic (%),[5],61%
same,Population Fragmented Nuclei (%),[5],25%
same,Population Healthy Nuclei (%),[5],51%
same,Population Hoechst High Intensity Objects (%),[5],11%
same,Population Membrane Permeable-Phenotype (%),[5],10%
same,Population Mitochondria Different-Phenotype (%),[5],22%
same,Population Mitotic Cells (%),[5],38%
same,Population Normal (%),[5],88%
same,Population Pyknosed Nuclei (%),[5],22%
same,Population Tubulin-Different-Phenotype (%),[5],65%
same,Total Cell Count,[5],168
same,Population Apoptotic (%),[6],33%
same,Population Fragmented Nuclei (%),[6],21%
same,Population Healthy Nuclei (%),[6],66%
same,Population Hoechst High Intensity Objects (%),[6],7%
same,Population Membrane Permeable-Phenotype (%),[6],11%
same,Population Mitochondria Different-Phenotype (%),[6],58%
same,Population Mitotic Cells (%),[6],66%
same,Population Normal (%),[6],92%
same,Population Pyknosed Nuclei (%),[6],11%
same,Population Tubulin-Different-Phenotype (%),[6],35%
same,Total Cell Count,[6],57
same,Population Apoptotic (%),[7],79%
same,Population Fragmented Nuclei (%),[7],40%
same,Population Healthy Nuclei (%),[7],37%
same,Population Hoechst High Intensity Objects (%),[7],12%
same,Population Membrane Permeable-Phenotype (%),[7],21%
same,Population Mitochondria Different-Phenotype (%),[7],71%
same,Population Mitotic Cells (%),[7],20%
same,Population Normal (%),[7],87%
same,Population Pyknosed Nuclei (%),[7],21%
same,Population Tubulin-Different-Phenotype (%),[7],23%
same,Total Cell Count,[7],127
same,Population Apoptotic (%),[8],100%
same,Population Fragmented Nuclei (%),[8],17%
same,Population Healthy Nuclei (%),[8],56%
same,Population Hoechst High Intensity Objects (%),[8],11%
same,Population Membrane Permeable-Phenotype (%),[8],91%
same,Population Mitochondria Different-Phenotype (%),[8],94%
same,Population Mitotic Cells (%),[8],0%
same,Population Normal (%),[8],88%
same,Population Pyknosed Nuclei (%),[8],27%
same,Population Tubulin-Different-Phenotype (%),[8],98%
same,Total Cell Count,[8],55
same,Population Apoptotic (%),[9],70%
same,Population Fragmented Nuclei (%),[9],30%
same,Population Healthy Nuclei (%),[9],57%
same,Population Hoechst High Intensity Objects (%),[9],14%
same,Population Membrane Permeable-Phenotype (%),[9],14%
same,Population Mitochondria Different-Phenotype (%),[9],13%
same,Population Mitotic Cells (%),[9],29%
same,Population Normal (%),[9],85%
same,Population Pyknosed Nuclei (%),[9],12%
same,Population Tubulin-Different-Phenotype (%),[9],49%
same,Total Cell Count,[9],163
same,Population Apoptotic (%),[10],60%
same,Population Fragmented Nuclei (%),[10],29%
same,Population Healthy Nuclei (%),[10],67%
same,Population Hoechst High Intensity Objects (%),[10],7%
same,Population Membrane Permeable-Phenotype (%),[10],4%
same,Population Mitochondria Different-Phenotype (%),[10],1%
same,Population Mitotic Cells (%),[10],40%
same,Population Normal (%),[10],92%
same,Population Pyknosed Nuclei (%),[10],3%
same,Population Tubulin-Different-Phenotype (%),[10],55%
same,Total Cell Count,[10],154
same,Population Apoptotic (%),[11],78%
same,Population Fragmented Nuclei (%),[11],69%
same,Population Healthy Nuclei (%),[11],24%
same,Population Hoechst High Intensity Objects (%),[11],10%
same,Population Membrane Permeable-Phenotype (%),[11],14%
same,Population Mitochondria Different-Phenotype (%),[11],46%
same,Population Mitotic Cells (%),[11],21%
same,Population Normal (%),[11],89%
same,Population Pyknosed Nuclei (%),[11],6%
same,Population Tubulin-Different-Phenotype (%),[11],48%
same,Total Cell Count,[11],232
same,Population Apoptotic (%),[12],50%
same,Population Fragmented Nuclei (%),[12],66%
same,Population Healthy Nuclei (%),[12],29%
same,Population Hoechst High Intensity Objects (%),[12],9%
same,Population Membrane Permeable-Phenotype (%),[12],21%
same,Population Mitochondria Different-Phenotype (%),[12],65%
same,Population Mitotic Cells (%),[12],50%
same,Population Normal (%),[12],90%
same,Population Pyknosed Nuclei (%),[12],3%
same,Population Tubulin-Different-Phenotype (%),[12],55%
same,Total Cell Count,[12],175
